Lung fibro prol: blocks proliferation of human lung fibroblasts. viability, % at 10 µM. AID 719. hit rate 1.1% among 85,000. LL 47 human lung fibroblast viability, ATP luminescence; stronger effect = lower value;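 active = viability at or below 50% in the single dose screen; inactive = viability above 50%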;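 also: compound exposure lasted 72 h before the ATP readout; 100% = median luminescence of untreated cell-only wells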
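Material: human lung fibroblast line LL 47, low passage; Evaluation: viability percentage against median untreated-cell control; Buffer or medium: 15% FBS in IMEM; Incubation: 72 h compound exposure at 37 °C after overnight plating; Dosing: 0.1% DMSO in all compound wells; Measured by: CellTiter-Glo luminescence.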
HUVEC inhibit: inhibitors of human endothelial cell proliferation; HUVEC proliferation, CellTiter-Glo luminescence, 72 h; stronger effect = lower value; viability, % at 10 µM (by protocol); hit rate 1.1% among 86,000;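 active = viability at or below 30%; inactive = viability above 30%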;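 also: 100% = median luminescence of DMSO-only cell control wells on each plate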
H69AR inhibit: blocks growth of human H69AR lung tumor cells; H69AR lung tumor viability, ATP luminescence, 72 h; stronger effect = lower value; viability, % at 10 µM; hit rate 6% among 85,000; AID 598;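 active = viability at or below 40%; inactive = viability above 40%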;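 also: multidrug resistant small cell line overexpressing MRP-1 efflux transporter; 100% = mean luminescence of untreated control wells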
Jurkat tox 60K: cytotoxic compounds reducing Jurkat cell viability; inhibition, % at 4 µM; Jurkat E6.1 viability, ATP luminescence, 48 h; hit rate 1.2% among 56,000;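 active = inhibition above the mean inhibition of all tested compounds plus 3 SD, cut at about 28% in these data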
* marks the source's active call; other numbers are inactive results; . = not tested or not shown. A selection: hits, their analogues and other compounds. The true share with any hit is near 6.4%.

SMILES	Lung fibro prol	HUVEC inhibit	H69AR inhibit	Jurkat tox 60K
CCOC(=O)NC(NC(=O)OCC)C(=O)c1ccccc1	.	.	.	3
COC(=O)Cn1cnc(=O)c(C#N)c1/C=C/N(C)C	.	.	.	2
COc1cc(OC)cc(C(=O)n2cnnc2N)c1	99	92	97	.
CC(C)c1nc2sc3c(SCC(=O)NCc4ccco4)ncnc3c2c2c1CCC2	94	55	40	.
CC(C)Oc1ccc(C(=O)Nc2ccccc2N2CCCC2)cc1	88	111	32*	.
CCOc1ccc(Nc2cc(=O)oc3ccccc23)cc1	95	76	55	.
COC(=O)C1=C(C)NC(C)=C(C(=O)OC)C1c1ccccc1[N+](=O)[O-]	56	81	8.5*	.
CCOC(=O)CN(C(=O)Cn1nnc(-c2ccc(OC)cc2)n1)C(C(=O)NC1CCCC1)c1ccc(F)cc1 (configuration not stated)	96	93	95	.
Cc1cc(C)c2c3c(sc2n1)C(=O)N(Cc1ccccc1)CC(=O)N3	107	97	83	.
COc1cc(C2C3=C(Nc4ncnn42)c2ccccc2CC3)cc(OC)c1OC (configuration not stated)	50	54	29*	98*
COc1ccc(/C=C/C(=O)NCC(=O)N/N=C/c2cc(Br)ccc2OCc2ccccc2)cc1	78	46	7.4*	.
CCN(CC)S(=O)(=O)c1ccc2c(c1)C(=NO)c1cc(S(=O)(=O)N(CC)CC)ccc1-2	38*	4.3*	2.6*	.
COc1ccc(S(=O)(=O)N2CCN(CC(=O)Nc3cc(OC)cc(OC)c3)CC2)cc1	103	86	4.9*	-4
COC(=O)CSc1ncccc1-c1nc2ccccc2[nH]1	100	104	82	-3
Cc1cc(C)n(-c2nc3ccccc3nc2Nc2ccc3c(c2)OCO3)n1	97	89	98	-2
Cc1cc(N2CCOCC2)n2nc(-c3cccc(F)c3)cc2n1	.	.	.	7
CCOC(=O)C1=NN(N=O)C2(CC(=O)N(c3cc(C)cc(C)c3)C2=O)C1 (configuration not stated)	98	101	96	.
O=C(O)c1ccc(-n2nnnc2Oc2cccc3cccnc23)cc1	101	103	105	.
COc1ccc2c(c1OC)C(=O)N1c3ccccc3C(=O)N(c3ccccc3F)C21 (configuration not stated)	98	65	3.7*	.
CCC(C)(C)NC(=O)C(c1ccc(C)o1)N(Cc1cccs1)C(=O)Cn1nnc2ccccc21 (configuration not stated)	43*	79	49	1
Cc1ccc(C)c(OCC(=O)Nc2nonc2NC(=O)COc2cc(C)ccc2C)c1	96	56	19*	-9
CCOc1ccccc1NC(=O)NC1CC2CCCC(C1)N2Cc1nnnn1CCc1ccccc1 (configuration not stated)	94	82	85	-2
CCCN1C(=O)c2ccccc2NC1c1ccc(OC)cc1O (configuration not stated)	82	79	108	36*
O=C(c1cccc(C(F)(F)F)c1)N1CCOC12CCN(c1ncc(C(F)(F)F)cc1Cl)CC2	98	86	63	.
COc1ccc(/C=N/n2cnc3c([nH]c4ccc(Br)cc43)c2=O)cc1CN1CCOCC1	8.7*	23*	3.7*	.
SMILES	Lung fibro prol	HUVEC inhibit	H69AR inhibit	Jurkat tox 60K
CCc1ccc2oc(-c3cc(N)ccc3Cl)nc2c1	78	67	71	1
Cc1cccc(OCC(=O)Nc2nonc2NC(=O)COc2cccc(C)c2)c1	97	98	99	.
CCc1ccc(C2=CC(c3cc(Br)ccc3F)n3ncnc3N2)cc1 (configuration not stated)	58	58	18*	.
CCCn1c(SCC(=O)NCCc2ccc(Cl)cc2Cl)n[nH]c1=O	97	93	91	0
Cc1cc(N2CCC(C)CC2)nc(SCC(=O)c2ccccc2)n1	92	88	40*	.
Cc1cc(NC(=O)CSc2nc3ccccc3c(=O)n2C(C)c2ccccc2)no1 (configuration not stated)	80	74	74	.
Nc1nc(OCC(F)(F)F)cc(Oc2ccccc2F)n1	.	85	36*	-1
O=C(O)CCC(=O)Nc1ccc(Cc2ccc(NC(=O)CCC(=O)O)cc2)cc1	99	91	95	.
Cc1nc(N2CCN(C(=O)c3ccc(Cl)cc3)CC2)c(C#N)c2c1COC(C)(C)C2	95	99	37*	.
O=C(CSc1nnc(-c2ccc(Cl)cc2)n1Cc1ccco1)c1cccs1	.	.	.	-1
Cc1ccc(NC(=O)c2nnn(CC(=O)Nc3ccccc3)c2N)cc1C	72	81	25*	-2
CCOC(=O)c1c2c(n(C)c1C)C(=O)C(=O)c1ccc(Br)cc1-2	3.0*	3.3*	1.6*	.
Cc1ccc(C)c(C(=O)Cn2ncc(Cl)c(Cl)c2=O)c1	2.1*	2.2*	0.4*	.
Cc1ccc(Cl)cc1N1CCN(C(=O)C2CCN(S(=O)(=O)c3c(C)nn(C)c3C)CC2)CC1	90	63	25*	7
CCn1cc(C(=O)NCc2cccnc2)c(=O)c2cc(F)c(N3CCN(C(=O)c4ccco4)CC3)cc21	102	107	35*	.
CCOC(=O)C1CCCN(C(=O)c2cc3c(-c4cccc(OC)c4)nn(C)c3s2)C1 (configuration not stated)	95	73	22*	79*
N#Cc1ccccc1S(=O)(=O)N1CCN(c2ccc(S(=O)(=O)N3CCOCC3)cn2)CC1	96	103	82	-9
Cc1cc(C)n(CC(O)Cn2c3ccc(Br)cc3c3cc(Br)ccc32)c(=O)n1 (configuration not stated)	96	21*	92	.
Cc1csc(NC(=O)c2c(O)c3c(n(CC(C)C)c2=O)CCCC3)n1	91	119	33*	9
Cc1nc2ccccn2c1-c1csc(NCc2ccco2)n1	91	98	78	32*
COc1ccc(C2CC(c3c(-c4ccccc4)c4cc(Cl)ccc4[nH]c3=O)=NN2S(C)(=O)=O)cc1 (configuration not stated)	79	63	14*	.
COc1ccc(-c2nnnn2CCc2ccccc2)cc1	88	99	67	2
Cc1ccc(CNc2ccc3c(c2)OCO3)c(C)c1	95	61	30*	9
COC(=O)c1ccc(Oc2nc3ccccc3n3c(C)nnc23)cc1	92	99	101	.
CSc1nc2c(c(-c3ccc(O)cc3)c1C#N)CCC2	94	83	26*	9
SMILES	Lung fibro prol	HUVEC inhibit	H69AR inhibit	Jurkat tox 60K
Cc1ccc(S(=O)(=O)Nc2cc(C(=O)NCCN3CCCC3)ccc2N2CCCCC2)cc1	90	28*	78	0
CCOC(=O)c1ccc2[nH]c3c(c2c1)CCCCC3=O	107	76	93	-3
Cc1ccc(Cl)cc1N1CCN(C(=O)CCS(=O)(=O)c2cccc3nonc23)CC1	88	77	73	.
O=c1[nH]c(NCc2ccco2)nnc1Cc1ccccc1Cl	77	48	30*	.
Cc1ccc(CNS(=O)(=O)N(C)C)cc1	104	100	107	.
O=C(Nc1ccccc1)Nc1cc(Cl)cc(Cl)c1	54	28*	1.8*	.
CCOc1cc(/C=N/NC(=O)Cn2nc([N+](=O)[O-])cc2C)cc(Br)c1OCc1ccccc1F	51	30*	8.3*	.
CCN(CCCn1c(SCC#N)nc2ccccc2c1=O)c1ccccc1	92	92	68	0
